Calls of active or inactive are those of the source. No cut-off for these calls is given here.
Experiments:
[1] = Toxicity in rat assessed as pulmonary effect up to 60 mg/kg, po; format: organism-based; conditions: in vivo
[2] = biological target: 3',5'-cyclic-AMP phosphodiesterase 7B (Homo sapiens, UniProt Q9NP56); assay: Inhibition of recombinant human N-terminal GST-tagged/C-terminal His-tagged PDE7B (109 to end residues) expressed in baculovirus infected Sf9 cells using FAM-cAMP as substrate incubated for 60 mins by fluorescence assay; conditions: sf9, 1 h
[3] = Protein binding in mouse plasma; format: ADME, cell-free; conditions: read-out: PPB
Cytochrome P450 2D6 = Cytochrome P450 2D6 (Homo sapiens, UniProt P10635); assay: Inhibition of CYP2D6 (unknown origin) by fluorescence-based assay; format: ADME
Summary of the method: (§1)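 CYP inhibition run with a fluorescent substrate by a contract laboratory under standard protocols; IC50 reported.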

Mus musculus = assay: Memory enhancement effect in ICR mouse assessed as improvement in novel object discrimination at 0.3 to 30 mg/kg, po administered via gavage measured for 5 mins by open field test; format: functional, organism-based
Summary of the method: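 Male ICR mice (25–30 g), dosed by oral gavage in 5% DMSO, 5% Solutol in PBS. Three phases in an open field box: 10 min habituation on day 1, 5 min training with identical objects on day 2, 5 min test with familiar and novel objects on day 3 (24 h delay). Exploration times recorded; discrimination index d2 = (b − a)/(a + b).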

[4] = biological target: cAMP and cAMP-inhibited cGMP 3',5'-cyclic phosphodiesterase 10A (Homo sapiens, UniProt Q9Y233); assay: Inhibition of recombinant human N-terminal GST-tagged PDE10A1 (2 to 789 residues) expressed in baculovirus infected Sf9 cells using FAM-cAMP as substrate incubated for 60 mins by fluorescence assay; conditions: sf9, 1 h
[5] = biological target: Dual specificity calcium/calmodulin-dependent 3',5'-cyclic nucleotide phosphodiesterase 1A (Homo sapiens, UniProt P54750); assay: Inhibition of recombinant human full length N-terminal GST-tagged PDE1A5 expressed in baculovirus infected Sf9 insect cells using FAM-cAMP as substrate measured after 1 hr by fluorescence assay; conditions: sf9, 1 h
Sequence of Dual specificity calcium/calmodulin-dependent 3',5'-cyclic nucleotide phosphodiesterase 1A (P54750 whole entry): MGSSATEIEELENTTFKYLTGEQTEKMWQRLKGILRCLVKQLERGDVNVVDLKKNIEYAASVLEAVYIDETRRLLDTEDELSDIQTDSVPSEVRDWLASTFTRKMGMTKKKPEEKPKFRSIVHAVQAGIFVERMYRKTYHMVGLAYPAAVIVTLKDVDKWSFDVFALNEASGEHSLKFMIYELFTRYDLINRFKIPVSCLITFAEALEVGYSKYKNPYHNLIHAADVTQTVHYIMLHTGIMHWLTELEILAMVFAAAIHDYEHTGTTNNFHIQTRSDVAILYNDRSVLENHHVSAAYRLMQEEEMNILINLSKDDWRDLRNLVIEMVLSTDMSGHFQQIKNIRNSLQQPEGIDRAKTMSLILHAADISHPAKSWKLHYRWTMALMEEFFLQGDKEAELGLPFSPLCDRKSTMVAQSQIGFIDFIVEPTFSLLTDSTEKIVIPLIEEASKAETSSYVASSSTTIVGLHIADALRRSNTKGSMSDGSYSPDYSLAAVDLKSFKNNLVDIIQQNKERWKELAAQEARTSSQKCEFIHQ

[6] = biological target: High affinity cAMP-specific and IBMX-insensitive 3',5'-cyclic phosphodiesterase 8A (Homo sapiens, UniProt O60658); assay: Inhibition of recombinant human full length N-terminal GST-tagged PDE8A1 expressed in baculovirus infected Sf9 cells using FAM-cAMP as substrate incubated for 60 mins by fluorescence assay; conditions: sf9, 1 h
Sequence of High affinity cAMP-specific and IBMX-insensitive 3',5'-cyclic phosphodiesterase 8A (O60658 whole entry): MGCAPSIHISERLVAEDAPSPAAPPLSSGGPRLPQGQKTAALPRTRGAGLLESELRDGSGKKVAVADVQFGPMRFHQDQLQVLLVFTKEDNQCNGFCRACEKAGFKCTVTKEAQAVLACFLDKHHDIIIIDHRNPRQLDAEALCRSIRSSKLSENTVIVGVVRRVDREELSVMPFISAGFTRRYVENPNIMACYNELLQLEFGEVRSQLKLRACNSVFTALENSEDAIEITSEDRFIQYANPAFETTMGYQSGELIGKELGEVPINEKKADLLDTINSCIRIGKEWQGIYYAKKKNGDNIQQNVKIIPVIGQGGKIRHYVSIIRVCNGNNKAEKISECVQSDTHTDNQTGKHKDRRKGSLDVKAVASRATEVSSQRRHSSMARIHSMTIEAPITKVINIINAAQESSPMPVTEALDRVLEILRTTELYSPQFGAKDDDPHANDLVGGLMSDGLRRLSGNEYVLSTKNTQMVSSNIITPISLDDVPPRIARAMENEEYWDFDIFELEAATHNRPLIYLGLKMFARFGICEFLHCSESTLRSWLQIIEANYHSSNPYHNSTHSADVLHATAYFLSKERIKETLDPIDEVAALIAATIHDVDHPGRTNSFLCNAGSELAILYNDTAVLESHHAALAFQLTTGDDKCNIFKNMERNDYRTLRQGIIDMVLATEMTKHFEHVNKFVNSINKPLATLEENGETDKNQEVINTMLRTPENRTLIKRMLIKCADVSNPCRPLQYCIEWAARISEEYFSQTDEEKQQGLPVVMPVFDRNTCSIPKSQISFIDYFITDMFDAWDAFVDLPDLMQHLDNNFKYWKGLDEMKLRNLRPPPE

[7] = Oral bioavailability in dog; format: ADME, organism-based, Canis lupus familiaris; conditions: in vivo
[8] = Stability in dog liver microsomes assessed as parent compound remaining at 1 uM measured after 30 mins by LC-MS/MS analysis; format: ADME, Canis lupus familiaris, Microsome; conditions: read-out: Stability
Summary of the method: (§2)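 Liver microsome stability run by a contract lab using standard protocols. Parent compound remaining measured after 30 min incubation.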

[9] = biological target: T1, 3',5'-cyclic-AMP phosphodiesterase 4B (Homo sapiens, UniProt Q07343); assay: Inhibition of recombinant N-terminal GST-tagged/C-terminal His-tagged full length human PDE4B2 expressed in baculovirus infected Sf9 cells using FAM-cAMP as substrate incubated for 60 mins by fluorescence assay; conditions: sf9, 1 h
T1 sequence (Q07343 whole entry): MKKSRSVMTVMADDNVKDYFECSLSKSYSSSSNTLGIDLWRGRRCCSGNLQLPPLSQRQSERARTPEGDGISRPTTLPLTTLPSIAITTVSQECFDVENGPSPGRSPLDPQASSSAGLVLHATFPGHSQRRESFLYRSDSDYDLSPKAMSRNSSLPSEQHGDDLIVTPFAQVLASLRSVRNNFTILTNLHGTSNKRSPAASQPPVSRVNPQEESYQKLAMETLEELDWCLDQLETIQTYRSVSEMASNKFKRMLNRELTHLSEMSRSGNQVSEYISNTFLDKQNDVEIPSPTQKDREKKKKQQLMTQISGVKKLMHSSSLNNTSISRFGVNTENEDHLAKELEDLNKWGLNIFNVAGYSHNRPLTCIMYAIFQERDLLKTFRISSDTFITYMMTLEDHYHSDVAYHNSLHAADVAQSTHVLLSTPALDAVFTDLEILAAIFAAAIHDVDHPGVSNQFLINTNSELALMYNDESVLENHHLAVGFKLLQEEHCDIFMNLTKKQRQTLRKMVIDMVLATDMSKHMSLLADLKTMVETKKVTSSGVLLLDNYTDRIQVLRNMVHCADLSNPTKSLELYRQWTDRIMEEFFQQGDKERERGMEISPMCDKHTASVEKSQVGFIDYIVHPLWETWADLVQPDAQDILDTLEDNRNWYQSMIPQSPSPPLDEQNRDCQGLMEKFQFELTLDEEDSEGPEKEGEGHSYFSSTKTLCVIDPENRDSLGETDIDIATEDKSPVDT

[10] = Ratio of drug level in C57Bl6 mouse brain to plasma; format: ADME
[11] = biological target: cGMP-inhibited 3',5'-cyclic phosphodiesterase 3B (Homo sapiens, UniProt Q13370); assay: Inhibition of recombinant N-terminal GST-tagged human PDE3B (592-end residues) expressed in baculovirus infected Sf9 cells using FAM-cAMP as substrate incubated for 60 mins by fluorescence assay; conditions: sf9, 1 h
[12] = Protein binding in human plasma; format: ADME, cell-free; conditions: read-out: PPB
[13] = biological target: T1, 3',5'-cyclic-AMP phosphodiesterase 4B; assay: Inhibition of recombinant human N-terminal GST-tagged PDE4B3 (2 to 721 residues) expressed in baculovirus infected Sf9 cells using FAM-cAMP as substrate incubated for 60 mins by fluorescence assay; conditions: sf9, 1 h
[14] = biological target: T2, 3',5'-cyclic-AMP phosphodiesterase 4A (Homo sapiens, UniProt P27815); assay: Inhibition of recombinant N-terminal GST tagged human PDE4A4B (2 to end residues) expressed in Sf9 cells using FAM-cAMP as substrate incubated for 60 mins by fluorescence assay; conditions: sf9, 1 h
T2 sequence (P27815 whole entry): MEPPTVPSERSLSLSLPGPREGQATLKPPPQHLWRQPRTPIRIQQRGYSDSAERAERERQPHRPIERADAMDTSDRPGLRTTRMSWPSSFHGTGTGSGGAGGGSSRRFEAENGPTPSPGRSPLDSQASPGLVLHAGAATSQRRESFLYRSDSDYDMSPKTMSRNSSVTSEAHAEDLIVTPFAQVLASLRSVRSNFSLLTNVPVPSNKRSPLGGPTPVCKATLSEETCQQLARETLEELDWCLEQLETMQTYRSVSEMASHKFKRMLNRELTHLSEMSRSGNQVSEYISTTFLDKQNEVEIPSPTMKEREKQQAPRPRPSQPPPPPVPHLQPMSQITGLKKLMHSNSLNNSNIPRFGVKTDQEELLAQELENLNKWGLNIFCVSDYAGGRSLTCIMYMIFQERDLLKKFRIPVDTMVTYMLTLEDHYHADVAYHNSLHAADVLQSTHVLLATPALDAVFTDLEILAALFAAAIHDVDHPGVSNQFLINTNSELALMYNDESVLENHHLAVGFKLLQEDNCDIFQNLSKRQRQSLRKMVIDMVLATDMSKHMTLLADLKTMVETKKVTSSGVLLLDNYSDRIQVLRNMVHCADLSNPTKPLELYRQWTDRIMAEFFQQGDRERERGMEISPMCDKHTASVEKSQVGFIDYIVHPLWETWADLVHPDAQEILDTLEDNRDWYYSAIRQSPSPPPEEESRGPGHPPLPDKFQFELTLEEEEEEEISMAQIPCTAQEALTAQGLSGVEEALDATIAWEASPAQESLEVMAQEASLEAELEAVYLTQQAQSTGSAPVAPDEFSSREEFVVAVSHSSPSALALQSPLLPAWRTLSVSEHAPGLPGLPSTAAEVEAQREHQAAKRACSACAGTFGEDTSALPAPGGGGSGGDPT

[15] = biological target: cGMP-specific 3',5'-cyclic phosphodiesterase (Homo sapiens, UniProt O76074); assay: Inhibition of recombinant human N-terminal GST-tagged PDE5A1 expressed in baculovirus infected Sf9 cells using FAM-cGMP as substrate incubated for 60 mins by fluorescence assay; conditions: sf9, 1 h
[16] = Half life in C57Bl6 mouse; format: ADME; conditions: in vivo
[17] = biological target: High affinity cGMP-specific 3',5'-cyclic phosphodiesterase 9A (Homo sapiens, UniProt O76083); assay: Inhibition of recombinant human full length N-terminal GST-tagged PDE9A2 expressed in baculovirus infected Sf9 cells using FAM-cGMP as substrate incubated for 60 mins by fluorescence assay; conditions: sf9, 1 h
[18] = Stability in human liver microsomes assessed as parent compound remaining at 1 uM measured after 30 mins by LC-MS/MS analysis; format: ADME, Microsome; conditions: read-out: Stability; summary of the method: as §2
[19] = Vascular toxicity in rat measured for 28 days; conditions: in vivo, 672 h
[20] = Protein binding in rat plasma; format: ADME, cell-free; conditions: read-out: PPB
[21] = biological target: cGMP-inhibited 3',5'-cyclic phosphodiesterase 3A (Homo sapiens, UniProt Q14432); assay: Inhibition of recombinant human N-terminal His/GST-tagged PDE3A (669 to 1141 residues) expressed in baculovirus infected Sf9 insect cells using cAMP as substrate
Sequence of cGMP-inhibited 3',5'-cyclic phosphodiesterase 3A (Q14432 whole entry, the tested form may be a part): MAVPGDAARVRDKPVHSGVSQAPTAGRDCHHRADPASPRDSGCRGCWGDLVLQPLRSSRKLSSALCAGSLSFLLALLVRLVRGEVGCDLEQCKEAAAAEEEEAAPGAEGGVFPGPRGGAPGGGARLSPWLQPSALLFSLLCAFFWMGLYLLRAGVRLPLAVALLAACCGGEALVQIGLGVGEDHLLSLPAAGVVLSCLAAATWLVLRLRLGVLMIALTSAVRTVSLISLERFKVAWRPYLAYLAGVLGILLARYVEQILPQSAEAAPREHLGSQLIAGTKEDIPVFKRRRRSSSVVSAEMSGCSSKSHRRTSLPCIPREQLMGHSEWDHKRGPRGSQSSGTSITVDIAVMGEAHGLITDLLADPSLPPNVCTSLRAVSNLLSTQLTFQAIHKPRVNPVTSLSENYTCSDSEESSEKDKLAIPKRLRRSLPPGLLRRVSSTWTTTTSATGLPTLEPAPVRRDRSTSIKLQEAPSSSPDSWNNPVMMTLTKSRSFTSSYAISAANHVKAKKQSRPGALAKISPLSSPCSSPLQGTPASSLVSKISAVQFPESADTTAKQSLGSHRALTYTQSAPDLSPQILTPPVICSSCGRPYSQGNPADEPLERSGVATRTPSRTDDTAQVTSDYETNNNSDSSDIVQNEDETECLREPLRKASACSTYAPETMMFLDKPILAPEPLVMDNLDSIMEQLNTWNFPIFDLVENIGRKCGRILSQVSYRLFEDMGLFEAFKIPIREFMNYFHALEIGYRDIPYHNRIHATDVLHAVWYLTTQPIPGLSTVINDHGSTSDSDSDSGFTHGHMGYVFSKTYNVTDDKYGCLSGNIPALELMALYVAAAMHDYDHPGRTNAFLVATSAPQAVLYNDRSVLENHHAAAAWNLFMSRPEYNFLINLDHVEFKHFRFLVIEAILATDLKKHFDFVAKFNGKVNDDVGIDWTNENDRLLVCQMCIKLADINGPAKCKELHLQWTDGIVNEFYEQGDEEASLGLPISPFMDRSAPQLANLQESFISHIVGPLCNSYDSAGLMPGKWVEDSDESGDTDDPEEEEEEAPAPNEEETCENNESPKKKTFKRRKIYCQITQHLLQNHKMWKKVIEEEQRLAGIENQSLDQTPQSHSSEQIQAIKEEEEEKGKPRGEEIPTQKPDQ

Cytochrome P450 3A4 = Cytochrome P450 3A4 (Homo sapiens, UniProt P08684); assay: Inhibition of CYP3A4 (unknown origin) by fluorescence-based assay; format: ADME; summary of the method: as §1
[22] = Toxicity in dog assessed as emesis at 100 mg/kg, po; format: organism-based, Canis lupus familiaris; conditions: in vivo
[23] = Inhibition of recombinant human His6-tagged PDE4D UCR2 deletion mutant catalytic domain expressed in baculovirus infected Sf9 insect cells using cAMP as substrate preincubated for 5 to 10 mins followed by substrate addition and measured for 10 mins by yeast myokinase/pyruvate kinase/lactate dehydrogenase-coupled fluorescence assay relative to control
[24] = biological target: Cone cGMP-specific 3',5'-cyclic phosphodiesterase subunit alpha' (Homo sapiens, UniProt P51160); assay: Inhibition of recombinant human N-terminal GST-tagged PDE6C expressed in baculovirus infected Sf9 cells using FAM-cGMP as substrate incubated for 60 mins by fluorescence assay; conditions: sf9, 1 h
[25] = Oral bioavailability in rat; format: ADME, organism-based; conditions: in vivo
Mustela putorius furo = assay: Induction of emesis in ferret up to 30 mg/kg, po; format: organism-based; conditions: in vivo
[26] = biological target: cGMP-dependent 3',5'-cyclic phosphodiesterase (Homo sapiens, UniProt O00408); assay: Inhibition of recombinant human full length N-terminal thrombin cleavage site-fused/GST-tagged PDE2A expressed in baculovirus infected Sf9 insect cells using FAM-cAMP as substrate measured after 60 mins by fluorescence assay; conditions: sf9, 1 h
[27] = biological target: Dual 3',5'-cyclic-AMP and -GMP phosphodiesterase 11A (Homo sapiens, UniProt Q9HCR9); assay: Inhibition of recombinant human full length N-terminal GST-tagged PDE11A expressed in baculovirus infected Sf9 cells using FAM-cAMP as substrate incubated for 60 mins by fluorescence assay; conditions: sf9, 1 h
Sequence of Dual 3',5'-cyclic-AMP and -GMP phosphodiesterase 11A (Q9HCR9 whole entry): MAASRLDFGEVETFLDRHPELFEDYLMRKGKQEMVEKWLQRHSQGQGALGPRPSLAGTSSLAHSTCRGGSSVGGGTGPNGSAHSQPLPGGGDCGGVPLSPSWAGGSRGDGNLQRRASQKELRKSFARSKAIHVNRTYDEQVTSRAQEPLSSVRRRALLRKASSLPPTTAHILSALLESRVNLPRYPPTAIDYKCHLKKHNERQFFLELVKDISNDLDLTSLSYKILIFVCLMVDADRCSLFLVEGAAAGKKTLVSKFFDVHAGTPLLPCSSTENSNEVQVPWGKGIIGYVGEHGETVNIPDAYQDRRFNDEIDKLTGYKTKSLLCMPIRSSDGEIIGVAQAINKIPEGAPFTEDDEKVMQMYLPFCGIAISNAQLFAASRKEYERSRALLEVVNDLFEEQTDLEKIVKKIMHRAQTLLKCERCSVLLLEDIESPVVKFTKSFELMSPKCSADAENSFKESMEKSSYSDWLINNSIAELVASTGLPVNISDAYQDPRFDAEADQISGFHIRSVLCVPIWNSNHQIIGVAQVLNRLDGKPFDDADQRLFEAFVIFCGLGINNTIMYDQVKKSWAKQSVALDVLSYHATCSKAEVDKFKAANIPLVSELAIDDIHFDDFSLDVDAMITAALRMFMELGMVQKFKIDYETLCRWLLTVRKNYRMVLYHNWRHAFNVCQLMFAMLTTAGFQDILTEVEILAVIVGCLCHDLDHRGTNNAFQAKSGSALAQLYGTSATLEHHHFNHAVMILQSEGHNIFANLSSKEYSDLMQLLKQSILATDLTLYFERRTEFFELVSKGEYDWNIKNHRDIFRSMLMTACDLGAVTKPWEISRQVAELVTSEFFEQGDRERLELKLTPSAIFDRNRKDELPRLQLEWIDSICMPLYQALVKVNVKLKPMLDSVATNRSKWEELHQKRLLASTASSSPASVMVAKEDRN

[28] = Cmax in ICR mouse at 0.3 mg/kg, po; format: ADME, organism-based; parameters: dose 0.3 mg/kg, route oral; conditions: in vivo
[29] = biological target: T2, 3',5'-cyclic-AMP phosphodiesterase 4A; assay: Inhibition of recombinant N-terminal GST-tagged human PDE4A10 (2 to 825 residues) expressed in baculovirus infected Sf9 cells using FAM-cAMP as substrate incubated for 60 mins by fluorescence assay; conditions: sf9, 1 h

SMILES: O=C(O)Cc1ccc(Cc2cc(-c3cccc(Cl)c3)nc(C(F)(F)F)c2)cc1 [ZATOLMILAST]
- Activity [1]: Non-Toxic
- inhibition (INH) [2]: Not Active
- fraction unbound [3]: 0.002 to 0.005
- IC50 (Cytochrome P450 2D6): > 100 µM
- Activity (Mus musculus): Active
- inhibition (INH) [4]: Not Active
- inhibition (INH) [5]: Not Active
- inhibition (INH) [6]: Not Active
- bioavailability [7]: 80 to 100%
- remaining at 0.5 h, 1 µM [8]: 88 to 100%
- inhibition (INH) [9]: Not Active
- BPR [10]: 0.45
- inhibition (INH) [11]: Not Active
- fraction unbound [12]: 0.002 to 0.005
- inhibition (INH) [13]: Not Active
- inhibition (INH) [14]: Not Active
- inhibition (INH) [15]: Not Active
- half-life [16]: 600 to 720 min
- inhibition (INH) [17]: Not Active
- remaining at 0.5 h, 1 µM [18]: 88 to 100%
- Activity [19]: Non-Toxic
- fraction unbound [20]: 0.002 to 0.005
- inhibition (INH) [21]: Not Active
- IC50 (Cytochrome P450 3A4): 15 µM
- Activity [22]: Toxic
- inhibition [23]: inactive
- inhibition (INH) [24]: Not Active
- bioavailability [25]: 80 to 100%
- Activity (Mustela putorius furo): Non-Toxic
- inhibition (INH) [26]: Not Active
- inhibition (INH) [27]: Not Active
- Cmax [28]: 153 ng/mL
- inhibition (INH) [29]: Not Active

Source: ChEMBL document CHEMBL4396869, “Design and Synthesis of Selective Phosphodiesterase 4D (PDE4D) Allosteric Inhibitors for the Treatment of Fragile X Syndrome and Other Brain Disorders” (J Med Chem, 2019)
